One test has as its system BL21-DE3. In words: Ratio of dFTM IC50 to compound IC50 for Pseudomonas aeruginosa thymidylate kinase expressed in Escherichia coli BL21 (DE3) cells assessed as phosphorylation of TMP to dTDP after 20 mins by spectrophotometric analysis. The essentials: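 His-tagged P. aeruginosa TMK expressed in E. coli BL21(DE3) and purified (Ni affinity, gel filtration). TMK diluted in buffer; 40 nM enzyme. Coupled PK/LDH/NDP kinase read-out: 2 mM ATP, 54 μM TMP, 2 mM PEP, 0.22 mM NADH, 40 mM HEPES pH 8.0, 80 mM KCl, 1.6 mM MgCl2. A340 decrease followed 20 min at 25 °C. Twenty 1.67-fold dilutions from 200 or 100 μM final. Initial rates relative to EDTA and enzyme-alone controls. IC50 ratio versus reference inhibitor.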

Test [1] relates to Pseudomonas aeruginosa. In words: Antibacterial activity against […], MexXY, MeyZ efflux pump- knock out Pseudomonas aeruginosa PAO280. The format is functional.
In test [2] the target is T1, Thymidylate kinase (Homo sapiens) (UniProt P23919).
T1 sequence (whole entry): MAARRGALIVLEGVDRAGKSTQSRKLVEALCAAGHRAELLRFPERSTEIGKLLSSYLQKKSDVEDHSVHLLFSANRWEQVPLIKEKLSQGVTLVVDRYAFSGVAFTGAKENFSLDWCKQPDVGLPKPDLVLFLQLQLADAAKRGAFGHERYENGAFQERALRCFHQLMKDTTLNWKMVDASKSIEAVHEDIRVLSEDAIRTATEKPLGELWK
In words: Inhibition of human thymidylate kinase using dTMP as substrate at 200 uM after 30 mins by fluorescence analysis. In short, it runs like this:
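Inhibitor range 0.39–200 μM. Reaction runs 2 min at room temperature, then ADP-detection reagents for 30 min. Read-out is fluorescence at ex 485/em 535 nm. Percent inhibition is corrected using no-enzyme and 5 μM ADP interference controls.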

The target in a further test is T2, Thymidylate kinase (Homo sapiens, UniProt P23919).
T2 sequence (P23919 whole entry): T1 sequence (whole entry)
As to the kind of experiment: Inhibition of human thymidylate kinase using dTMP as substrate after 30 mins by fluorescence analysis.

Test [3] relates to Pseudomonas aeruginosa. As to the kind of experiment: Antibacterial activity against Pseudomonas aeruginosa PAO1. The format is functional.
Test [4] in a line: Selectivity ratio of IC50 for human thymidylate kinase to IC50 for Pseudomonas aeruginosa thymidylate kinase. In short, it runs like this:
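Compound tested at 0.39–200 μM. Reaction 2 min at room temperature, then ADP detection reagents 30 min. Fluorescence read at ex 485/em 535 nm, corrected using 5 μM ADP interference controls and no-enzyme controls. Result is the ratio against the PaTMK coupled-assay IC50.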

The nature of test [5]: Inhibition of Pseudomonas aeruginosa thymidylate kinase expressed in Escherichia coli BL21 (DE3) cells assessed as phosphorylation of dTMP to dTDP after 20 mins by spectrophotometric analysis. The essentials:
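PaTMK from pET15b in E. coli BL21 DE3, purified by HisTrap and Superdex 200, used at 40 nM. dTDP formation was coupled via PK/LDH/NDP kinase to NADH oxidation (A340) over 20 min at 25 °C.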

pIC50: −log10 of the molar value. Some results are limits rather than exact numbers.

Regarding `Cn1c(=O)[nH]c2ncc(-c3cccc(C(N)=O)c3)cc21`, the Ratio IC50 in the test on BL21-DE3 came out at 60. Moreover, the minimal inhibitory concentration (MIC) in the test with Pseudomonas aeruginosa [1] and in the test with Pseudomonas aeruginosa [3] was over 256 µg/mL throughout. Moreover, the inhibition (in general, how much of the control response was suppressed) in test [2] came out at 12%. At Thymidylate kinase, the negative logarithm of the IC50 (pIC50) – broadly, the IC50 on a negative log10 scale, so that one unit is a factor of ten – is under 3.70.
In the case of `Cn1c(=O)[nH]c2ncc(-c3cccc(C(=O)NCCCc4ccc(F)cc4)c3)cc21`, the MIC with Pseudomonas aeruginosa [1] and against Pseudomonas aeruginosa [3] was over 256 µg/mL throughout. The compound further had an inhibition in test [2] of 58%. The Ratio IC50 in test [4] was over 1000. Also, the values for the negative-log IC50 (pIC50) (against Thymidylate kinase; in test [5]) were 3.91 and 6.92, respectively.
Turning to `Cn1c(=O)[nH]c2ncc(-c3cccc(C(=O)NCCCc4ccccc4)c3)cc21`, the MIC against Pseudomonas aeruginosa [1] and in the test with Pseudomonas aeruginosa [3] was over 256 µg/mL in each case. The inhibition in test [2] was 43%. Besides, in test [4], the Ratio IC50 is over 1000. Also, the pIC50 at Thymidylate kinase is under 3.70; in test [5], 6.92.

Source of the values: ChEMBL document CHEMBL1955766, “Structure guided development of novel thymidine mimetics targeting Pseudomonas aeruginosa thymidylate kinase: from hit to lead generation” (J Med Chem, 2012).
